≈ marks a conversion by molar mass, not a printed value.
Legend:
Assay type in all cases: functional
Escherichia coli [1] = experiment: Antibacterial activity against Escherichia coli TOP10 expressing metallo-beta-lactamase NDM-1
Outline: (§1)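 MICs of β-lactams read by Etest on Mueller-Hinton agar plates incubated at 37°C, with susceptibility categories assigned according to CLSI guidelines. Strains tested were a clinical urine isolate (E. coli 271), E. coli TOP10 carrying recombinant plasmid p271A expressing NDM-1, and the TOP10 reference strain.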

Escherichia coli [2] = experiment: Antibacterial activity against Escherichia coli isolate 271; outline: as §1
Escherichia coli [3] = experiment: Antibacterial activity against Escherichia coli TOP10; outline: as §1

SMILES	MIC (Escherichia coli [1])	MIC (Escherichia coli [2])	MIC (Escherichia coli [3])
CO/N=C(\C(=O)N[C@@H]1C(=O)N2C(C(=O)[O-])=C(C[N+]3(C)CCCC3)CS[C@H]12)c1csc(N)n1 [CEFEPIME]	16 µg/mL (≈ 33.3 µM)	64 µg/mL (≈ 133 µM)	
CCN1CCN(C(=O)N[C@@H](C(=O)N[C@@H]2C(=O)N3[C@@H]2SC(C)(C)[C@@H]3C(=O)O)c2ccccc2)C(=O)C1=O [PIPERACILLIN]	512 µg/mL (≈ 989 µM)	> 512 µg/mL	1 µg/mL (≈ 1.93 µM)
C[C@@H](O)[C@H]1C(=O)N2C(C(=O)O)=C(S[C@@H]3CN[C@H](C(=O)Nc4cccc(C(=O)O)c4)C3)[C@H](C)[C@H]12 [ERTAPENEM]	3 µg/mL (≈ 6.31 µM)	32 µg/mL (≈ 67.3 µM)	0.06 µg/mL (≈ 0.126 µM)
C[C@@H](O)[C@H]1C(=O)N2C(C(=O)O)=C(SCCNC=N)C[C@H]12 [IMIPENEM ANHYDROUS]	4 µg/mL (≈ 13.4 µM)	6 µg/mL (≈ 20 µM)	
C[C@H]1[C@H](NC(=O)/C(=N\OC(C)(C)C(=O)O)c2csc(N)n2)C(=O)N1S(=O)(=O)O [AZTREONAM]	0.25 µg/mL (≈ 0.574 µM)	64 µg/mL (≈ 147 µM)	
C[C@@H](O)[C@H]1C(=O)N2C(C(=O)O)=C(S[C@@H]3CN[C@H](C(=O)N(C)C)C3)[C@H](C)[C@H]12 [MEROPENEM]	3 µg/mL (≈ 7.82 µM)	16 µg/mL (≈ 41.7 µM)	0.06 µg/mL (≈ 0.156 µM)
CC1(C)S[C@@H]2[C@H](NC(=O)[C@H](C(=O)O)c3ccsc3)C(=O)N2[C@H]1C(=O)O [TICARCILLIN]	> 512 µg/mL	> 512 µg/mL	4 µg/mL (≈ 10.4 µM)
CO/N=C(\C(=O)N[C@@H]1C(=O)N2C(C(=O)O)=C(COC(C)=O)CS[C@H]12)c1csc(N)n1 [CEFOTAXIME]	256 µg/mL (≈ 562 µM)	512 µg/mL (≈ 1120 µM)	0.12 µg/mL (≈ 0.263 µM)
CC(C)(O/N=C(\C(=O)N[C@@H]1C(=O)N2C(C(=O)[O-])=C(C[n+]3ccccc3)CS[C@H]12)c1csc(N)n1)C(=O)O [CEFTAZIDIME]	128 µg/mL (≈ 234 µM)	256 µg/mL (≈ 468 µM)	0.06 µg/mL (≈ 0.11 µM)
CC1(C)S[C@@H]2[C@H](NC(=O)[C@H](N)c3ccc(O)cc3)C(=O)N2[C@H]1C(=O)O [AMOXICILLIN]	> 512 µg/mL	> 512 µg/mL	4 µg/mL (≈ 10.9 µM)
CO[C@@]1(NC(=O)Cc2cccs2)C(=O)N2C(C(=O)O)=C(COC(N)=O)CS[C@@H]21 [CEFOXITIN]	256 µg/mL (≈ 599 µM)	512 µg/mL (≈ 1200 µM)	4 µg/mL (≈ 9.36 µM)
